Active and inactive are the calls of the source. The rule behind the calls is not given here.
How the values were obtained:
D(1A) dopamine receptor = D(1A) dopamine receptor (Sus scrofa, UniProt P50130); experiment: Displacement of [3H]SCH23390 from dopamine D1 receptor in porcine striatal membranes
Homo sapiens [1] = species on record: Homo sapiens; experiment: Selectivity ratio of Ki for human dopamine D3 receptor to Ki for human dopamine D4.4 receptor
[2] = Displacement of [3H]prazosin from adrenergic alpha1 receptor in porcine cortical membranes; type: cell membranes, Sus scrofa
Procedure, shortened: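 Porcine cerebral cortex homogenate, 40 μg/mL protein per tube, with 0.2 nM [³H]prazosin. Protein was measured by Lowry. Competition curves were fitted by nonlinear regression.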

[3] = Lipophilicity, log P of the compound at pH 7.4 by HPLC method; conditions: buffer
D(2) dopamine receptor [4] = target: T1, D(2) dopamine receptor (Homo sapiens, UniProt P14416); experiment: Displacement of [3H]spiperone from human dopamine D2short receptor expressed in CHO cells; type: cell-based
Procedure, shortened: (§1)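 Membranes from CHO cells stably expressing each receptor, 2–6 μg protein per tube, competed against [³H]spiperone at 0.2 nM final. Competition curves were analyzed by nonlinear regression to give Ki.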

[5] = target: 5-hydroxytryptamine receptor 2A (Sus scrofa, UniProt P50129); experiment: Displacement of [3H]ketanserin from 5-HT2 receptor in porcine cortical membranes; type: cell membranes
Procedure, shortened: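 Porcine cerebral cortex homogenate, 110 μg/mL protein per tube, with 0.5 nM [³H]ketanserin. Protein was measured by Lowry. Competition curves were fitted by nonlinear regression.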

D(3) dopamine receptor = D(3) dopamine receptor (Homo sapiens, UniProt P35462); experiment: Displacement of [3H]spiperone from human dopamine D3 receptor expressed in CHO cells; type: cell-based
Procedure, shortened: as §1

Homo sapiens [6] = species on record: Homo sapiens; experiment: Selectivity ratio of Ki for human dopamine D2long receptor to Ki for human dopamine D4.4 receptor
D(2) dopamine receptor [7] = target: T1, D(2) dopamine receptor; experiment: Displacement of [3H]spiperone from human dopamine D2long receptor expressed in CHO cells; type: cell-based
Procedure, shortened: as §1

[8] = Displacement of [3H]WAY100635 from 5-HT1A receptor in porcine cortical membranes
D(4) dopamine receptor = target: T2, D(4) dopamine receptor (Homo sapiens, UniProt P21917); experiment: Displacement of [3H]spiperone from human dopamine D4.4 receptor expressed in CHO cells; type: cell-based
T2 sequence (P21917 whole entry): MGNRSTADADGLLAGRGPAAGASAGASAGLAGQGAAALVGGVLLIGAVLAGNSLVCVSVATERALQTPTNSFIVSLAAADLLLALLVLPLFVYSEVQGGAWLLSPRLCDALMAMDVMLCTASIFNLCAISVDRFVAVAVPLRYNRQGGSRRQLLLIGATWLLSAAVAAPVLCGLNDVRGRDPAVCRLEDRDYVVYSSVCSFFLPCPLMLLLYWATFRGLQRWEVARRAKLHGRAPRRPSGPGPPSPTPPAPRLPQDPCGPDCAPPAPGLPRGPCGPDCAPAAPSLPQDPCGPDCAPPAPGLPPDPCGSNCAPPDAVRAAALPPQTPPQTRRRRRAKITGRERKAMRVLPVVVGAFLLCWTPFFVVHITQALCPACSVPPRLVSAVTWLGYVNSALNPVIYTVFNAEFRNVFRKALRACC
Procedure, shortened: as §1

Homo sapiens [9] = species on record: Homo sapiens; experiment: Selectivity ratio of Ki for human dopamine D2short receptor to Ki for human dopamine D4.4 receptor
CHO10001 = experiment: Neutral antagonist activity at human dopamine D4.2 receptor expressed in CHO10001 cells assessed as inhibition of [3H]thymidine incorporation relative to quinpirole; type: functional, cell-based
Procedure, shortened: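 Growing D4.2-expressing CHO10001 cells were stimulated with test compound and given 0.02 μCi [³H]thymidine per well; incorporation was measured. Data from four dose-response experiments were normalized and pooled to give means per concentration, and compared with the full agonist quinpirole.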

[10] = target: T3, D(4) dopamine receptor (Mus musculus) (UniProt P51436); experiment: Binding affinity to dopamine D4 receptor in NMRI mouse hippocampus cornu ammonis 3 at 20 nmol/L after 30 mins using cresyl violet staining by In vitro autoradiography in presence of 10 uM non-radiolabeled compound; type: tissue-based; conditions: tested as the 18F-labelled form
T3 sequence (whole entry): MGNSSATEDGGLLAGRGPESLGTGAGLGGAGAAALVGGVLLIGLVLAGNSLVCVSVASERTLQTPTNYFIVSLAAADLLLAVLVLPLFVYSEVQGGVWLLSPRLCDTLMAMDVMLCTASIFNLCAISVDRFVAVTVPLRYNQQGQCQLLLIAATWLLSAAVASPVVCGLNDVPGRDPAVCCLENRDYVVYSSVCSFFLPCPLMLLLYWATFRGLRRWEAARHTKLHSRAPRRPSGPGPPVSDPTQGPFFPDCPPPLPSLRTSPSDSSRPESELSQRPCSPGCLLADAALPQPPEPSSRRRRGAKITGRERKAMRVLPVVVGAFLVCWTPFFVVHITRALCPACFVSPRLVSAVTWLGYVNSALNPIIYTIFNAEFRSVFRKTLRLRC
Procedure, shortened: (§2)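 Sagittal brain slices from female NMRI mice (2–6 months) were preincubated 10 min in 50 mmol/L Tris-HCl pH 7.4 at 22 °C. They were then incubated 30 min with 20 nmol/L [¹⁸F]-ligand plus 10 μmol/L displacer (spiperone or cold standard), or with DMSO alone for total binding. After the ¹⁸F had decayed, regions were identified by cresyl violet staining.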

[11] = target: T4, D(4) dopamine receptor (Rattus norvegicus) (UniProt P30729); experiment: Binding affinity to dopamine D4 receptor in Wistar rat hippocampus at 5 nmol/L after 30 mins using cresyl violet staining by In vitro autoradiography in presence of 10 uM non-radiolabeled compound; type: tissue-based; conditions: tested as the 18F-labelled form
T4 sequence (whole entry): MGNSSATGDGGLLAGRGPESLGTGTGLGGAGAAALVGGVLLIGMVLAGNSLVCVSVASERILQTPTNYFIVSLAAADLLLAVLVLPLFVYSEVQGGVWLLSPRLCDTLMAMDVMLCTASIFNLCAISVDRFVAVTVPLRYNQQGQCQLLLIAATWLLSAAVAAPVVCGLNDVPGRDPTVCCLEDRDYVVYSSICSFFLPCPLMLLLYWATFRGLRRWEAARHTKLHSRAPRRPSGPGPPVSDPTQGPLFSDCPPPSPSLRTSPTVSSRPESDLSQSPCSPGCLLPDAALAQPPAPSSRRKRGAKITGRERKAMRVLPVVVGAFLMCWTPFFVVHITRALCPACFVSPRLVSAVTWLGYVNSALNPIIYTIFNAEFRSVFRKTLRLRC
Procedure, shortened: (§3)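 Horizontal 20 μm cryostat sections of brains from Wistar rats (4–6 months, 230–250 g) were used. After a 10 min preincubation in 50 mmol/L Tris-HCl pH 7.4 at 22 °C, slices were incubated 30 min with ¹⁸F-radioligand (5 nmol/L, or 10 nmol/L for one tracer). Nonspecific binding was taken with 10 μmol/L spiperone or cold standard; total binding had DMSO alone. Regions were assigned by cresyl violet staining.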

[12] = target: T4, D(4) dopamine receptor (Rattus norvegicus); experiment: Binding affinity to dopamine D4 receptor in medial nuclei of cerebellum in Wistar rat at 5 nmol/L after 30 mins using cresyl violet staining by In vitro autoradiography in presence of 10 uM non-radiolabeled compound; type: tissue-based; conditions: tested as the 18F-labelled form
Procedure, shortened: as §3

[13] = target: T3, D(4) dopamine receptor (Mus musculus); experiment: Binding affinity to dopamine D4 receptor in NMRI mouse hippocampus at 20 nmol/L after 30 mins using cresyl violet staining by In vitro autoradiography in presence of 10 uM non-radiolabeled compound; type: tissue-based; conditions: tested as the 18F-labelled form
Procedure, shortened: as §2

[14] = target: T4, D(4) dopamine receptor (Rattus norvegicus); experiment: Binding affinity to dopamine D4 receptor in coliculus of Wistar rat at 5 nmol/L after 30 mins using cresyl violet staining by In vitro autoradiography in presence of 10 uM non-radiolabeled compound
Procedure, shortened: as §3

[15] = target: T4, D(4) dopamine receptor (Rattus norvegicus); experiment: Binding affinity to dopamine D4 receptor in Wistar rat cortex at 5 nmol/L measured after 30 mins; conditions: tested as the 18F-labelled form
Procedure, shortened: as §3

[16] = target: T3, D(4) dopamine receptor (Mus musculus); experiment: Binding affinity to dopamine D4 receptor in NMRI mouse hippocampus dentate gyrus at 20 nmol/L after 30 mins using cresyl violet staining by In vitro autoradiography in presence of 10 uM non-radiolabeled compound; type: tissue-based; conditions: tested as the 18F-labelled form
Procedure, shortened: as §2

[17] = target: T4, D(4) dopamine receptor (Rattus norvegicus); experiment: Binding affinity to dopamine D4 receptor in Wistar rat striatum at 5 nmol/L after 30 mins using cresyl violet staining by In vitro autoradiography in presence of 10 uM non-radiolabeled compound; conditions: tested as the 18F-labelled form
Procedure, shortened: as §3

[18] = target: T4, D(4) dopamine receptor (Rattus norvegicus); experiment: Binding affinity to dopamine D4 receptor in Wistar rat frontal cortex at 5 nmol/L after 30 mins using cresyl violet staining by In vitro autoradiography in presence of 10 uM non-radiolabeled compound; type: tissue-based; conditions: tested as the 18F-labelled form
Procedure, shortened: as §3

[19] = target: T3, D(4) dopamine receptor (Mus musculus); experiment: Binding affinity to dopamine D4 receptor in NMRI mouse cortex at 20 nmol/L after 30 mins using cresyl violet staining by In vitro autoradiography in presence of 10 uM non-radiolabeled compound; conditions: tested as the 18F-labelled form
Procedure, shortened: as §2

[20] = target: T4, D(4) dopamine receptor (Rattus norvegicus); experiment: Binding affinity to dopamine D4 receptor in coliculus of Wistar rat at 10 nmol/L after 30 mins using cresyl violet staining by In vitro autoradiography in presence of 10 uM non-radiolabeled compound; conditions: tested as the 18F-labelled form
Procedure, shortened: as §3

[21] = target: T4, D(4) dopamine receptor (Rattus norvegicus); experiment: Binding affinity to dopamine D4 receptor in Wistar rat thalamus at 5 nmol/L measured after 30 mins; conditions: tested as the 18F-labelled form
Procedure, shortened: as §3

[22] = target: T3, D(4) dopamine receptor (Mus musculus); experiment: Binding affinity to dopamine D4 receptor in NMRI mouse coliculus at 20 nmol/L after 30 mins using cresyl violet staining by In vitro autoradiography in presence of 10 uM non-radiolabeled compound; conditions: tested as the 18F-labelled form
Procedure, shortened: as §2

[23] = Octanol-buffer partition coefficient, log P of the compound at pH 7.4 by shake flask method
[24] = target: T4, D(4) dopamine receptor (Rattus norvegicus); experiment: Binding affinity to dopamine D4 receptor in Wistar rat brain slices assessed as nonspecific binding at 10 nmol/L measured after 30 mins by In vitro autoradiography presence of nonradioactive ligand; conditions: tested as the 18F-labelled form
Procedure, shortened: as §3

[25] = target: T4, D(4) dopamine receptor (Rattus norvegicus); experiment: Binding affinity to dopamine D4 receptor in medial nuclei of cerebellum in Wistar rat at 10 nmol/L after 30 mins using cresyl violet staining by In vitro autoradiography in presence of 10 uM non-radiolabeled compound; type: tissue-based; conditions: tested as the 18F-labelled form
Procedure, shortened: as §3

T1 sequence (P14416 whole entry): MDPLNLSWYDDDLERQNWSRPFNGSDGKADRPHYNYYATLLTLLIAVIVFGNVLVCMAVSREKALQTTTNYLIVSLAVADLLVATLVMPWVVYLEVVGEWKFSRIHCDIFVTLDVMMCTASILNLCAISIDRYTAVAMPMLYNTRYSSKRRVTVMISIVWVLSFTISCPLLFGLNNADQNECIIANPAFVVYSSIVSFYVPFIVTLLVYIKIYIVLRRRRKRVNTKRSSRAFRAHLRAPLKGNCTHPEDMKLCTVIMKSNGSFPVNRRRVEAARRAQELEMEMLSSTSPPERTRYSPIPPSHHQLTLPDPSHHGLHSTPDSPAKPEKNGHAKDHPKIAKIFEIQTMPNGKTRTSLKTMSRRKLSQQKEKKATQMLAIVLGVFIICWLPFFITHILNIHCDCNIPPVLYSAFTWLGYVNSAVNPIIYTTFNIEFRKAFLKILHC
5-hydroxytryptamine receptor 2A, sequence (P50129 whole entry): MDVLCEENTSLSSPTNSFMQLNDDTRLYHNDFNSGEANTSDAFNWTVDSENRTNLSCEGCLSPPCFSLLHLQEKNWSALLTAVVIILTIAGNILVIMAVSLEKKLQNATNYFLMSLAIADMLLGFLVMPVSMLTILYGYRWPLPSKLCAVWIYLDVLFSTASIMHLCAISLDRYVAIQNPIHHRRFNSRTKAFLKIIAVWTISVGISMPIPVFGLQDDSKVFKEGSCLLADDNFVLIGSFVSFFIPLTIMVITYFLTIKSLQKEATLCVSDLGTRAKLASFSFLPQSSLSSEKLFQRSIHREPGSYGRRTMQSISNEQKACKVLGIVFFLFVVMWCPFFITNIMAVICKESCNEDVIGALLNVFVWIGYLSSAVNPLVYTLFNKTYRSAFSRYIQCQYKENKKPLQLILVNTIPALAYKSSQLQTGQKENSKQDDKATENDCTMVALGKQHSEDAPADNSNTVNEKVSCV
D(3) dopamine receptor, sequence (P35462 whole entry): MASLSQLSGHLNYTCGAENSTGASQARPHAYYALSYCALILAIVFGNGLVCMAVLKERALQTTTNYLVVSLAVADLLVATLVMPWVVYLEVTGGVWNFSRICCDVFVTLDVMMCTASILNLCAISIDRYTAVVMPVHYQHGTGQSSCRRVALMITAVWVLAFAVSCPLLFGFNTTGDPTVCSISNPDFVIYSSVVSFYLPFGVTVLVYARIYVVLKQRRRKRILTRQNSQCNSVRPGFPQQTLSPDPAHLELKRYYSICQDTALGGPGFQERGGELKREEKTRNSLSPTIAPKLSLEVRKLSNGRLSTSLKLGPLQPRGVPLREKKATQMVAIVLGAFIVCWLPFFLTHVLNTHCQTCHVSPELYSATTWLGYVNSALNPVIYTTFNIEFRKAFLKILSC
D(1A) dopamine receptor, sequence (P50130 whole entry): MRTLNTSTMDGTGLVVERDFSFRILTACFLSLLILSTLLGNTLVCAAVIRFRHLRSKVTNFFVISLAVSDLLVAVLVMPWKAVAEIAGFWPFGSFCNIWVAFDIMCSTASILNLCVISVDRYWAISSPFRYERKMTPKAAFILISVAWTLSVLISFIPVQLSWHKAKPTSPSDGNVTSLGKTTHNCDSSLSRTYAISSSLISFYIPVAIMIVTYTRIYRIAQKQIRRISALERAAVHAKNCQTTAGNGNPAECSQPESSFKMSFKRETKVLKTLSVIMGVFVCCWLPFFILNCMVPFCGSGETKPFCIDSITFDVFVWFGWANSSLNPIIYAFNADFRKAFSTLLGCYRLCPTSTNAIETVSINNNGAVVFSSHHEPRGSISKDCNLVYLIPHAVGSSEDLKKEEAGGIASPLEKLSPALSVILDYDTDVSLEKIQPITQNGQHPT

SMILES	Ki (D(1A) dopamine receptor) [µM]	Ratio Ki (Homo sapiens [1])	Ki [2] [µM]	logP [3]	Ki (D(2) dopamine receptor [4]) [µM]	Ki [5] [µM]	Ki (D(3) dopamine receptor) [µM]	Ratio Ki (Homo sapiens [6])	Ki (D(2) dopamine receptor [7]) [µM]	Ki [8] [µM]	Ki (D(4) dopamine receptor) [nM]	Ratio Ki (Homo sapiens [9])	Activity (CHO10001)	Activity [20]	logD [23]	further results
Fc1ccc(CN2CCN(c3ccc4c(c3)OCCO4)CC2)cc1	19	3600	4	2.71	5.7	7	3.9	6700	7.6	5.2	1.1	5000	Active			
Fc1ccc(CN2CCN(c3ccc4c(c3)OCCO4)CC2)cn1	35		11		45	5.8	17		29	21	15		Active	Active		Activity [10]: Active; Activity [11]: inactive; Activity [12]: Active; Activity [13]: Active; Activity ([14]; 10 nmol/L, tested as the 18F-labelled form, in the assay text read “10 nmol/L” for “5 nmol/L”): Active; Activity [15]: Active; Activity [16]: Active; Activity [17]: Active; Activity [18]: inactive; Activity [19]: Active; Activity [21]: Active; Activity [22]: Active
Oc1cc(CN2CCN(c3ccc4c(c3)OCCO4)CC2)ccc1F	15	590	3	1.7	6.1	2.3	4.2	1300	9	6.2	7.3	830	Active	Active	1.78	Activity ([14]; 10 nmol/L, in the assay text read “10 nmol/L” for “5 nmol/L”, tested as the 18F-labelled form): Active; Activity [24]: 33%; Activity [25]: Active
COc1cc(CN2CCN(c3ccc4c(c3)OCCO4)CC2)ccc1F	23	1400	3.3	2.44	16	4.2	5.9	4000	17	5.6	4.2	3800	Active		2.33	

From ChEMBL document CHEMBL1921774, “Evaluation of 18F-labeled benzodioxine piperazine-based dopamine D4 receptor ligands: lipophilicity as a determinate of nonspecific binding” (J Med Chem, 2011)
